For 38 compounds, inhibition results are on record in ChEMBL document CHEMBL4627246, “Pyroglutamide-Based P2X7 Receptor Antagonists Targeting Inflammatory Bowel Disease” (J Med Chem, 2020).

The term inhibition denotes the relative decrease from the control value, in per cent.

Activity calls are given as the source filed them. No rule for the calls is given here.

The test has as its target T1, P2X purinoceptor 7 (Homo sapiens) (UniProt Q99572).
T1 sequence (whole entry): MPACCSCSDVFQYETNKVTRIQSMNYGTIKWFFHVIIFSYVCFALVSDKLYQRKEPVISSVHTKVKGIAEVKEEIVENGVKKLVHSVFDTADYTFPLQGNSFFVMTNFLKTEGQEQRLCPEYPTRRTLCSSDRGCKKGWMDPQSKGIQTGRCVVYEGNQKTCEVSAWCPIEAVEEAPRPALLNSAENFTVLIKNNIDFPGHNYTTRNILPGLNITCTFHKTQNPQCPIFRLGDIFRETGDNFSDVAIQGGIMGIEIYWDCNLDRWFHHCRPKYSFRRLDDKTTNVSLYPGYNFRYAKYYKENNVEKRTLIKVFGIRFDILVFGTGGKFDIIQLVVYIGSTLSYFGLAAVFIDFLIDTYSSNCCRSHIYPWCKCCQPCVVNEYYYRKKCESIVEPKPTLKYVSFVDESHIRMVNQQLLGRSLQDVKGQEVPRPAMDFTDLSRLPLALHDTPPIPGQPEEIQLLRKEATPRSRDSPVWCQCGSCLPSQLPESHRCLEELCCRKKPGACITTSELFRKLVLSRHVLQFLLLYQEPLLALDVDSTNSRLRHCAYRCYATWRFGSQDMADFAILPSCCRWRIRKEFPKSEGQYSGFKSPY
Nature of the test: Inhibition of human P2X7 expressed in human HEK293 cells assessed as reduction in BzATP-stimulated TO-PRO-3 incorporation at 10 uM preincubated with compound and TO-PRO-3 for 15 mins prior to BzATP addition and measured after 1 hr by Fluo-3AM dye based flow cytometry relative to control. The test is classed as cell-based. The essentials: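 HEK-293 cells overexpressing human P2RX7 loaded with Fluo-3 AM, then incubated with TO-PRO-3 (large pore uptake) and propidium iodide (viability) plus compound (10⁻⁵ M single point) for 15 min before BzATP 100 µM. After 1 h, flow cytometry; percentage of Fluo-3/TO-PRO-3 double-positive cells calculated. Mean of n ≥ 2 with positive control.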

Regarding `COc1ccc(CN2C(=O)CC[C@H]2C(=O)NCCc2ccccc2)cc1`, the inhibition was found to be 0%. For `Cc1ccc(NC(=O)[C@@H]2CCC(=O)N2c2ccccc2)cc1`, the inhibition worked out at 0%. `O=C1N[C@H](C(=O)NCc2ccc(Cl)cc2Cl)C/C1=C/NCc1ccc(Cl)cc1Cl`: the inhibition was 0%.

Consider `O=C(NCc1ccc(Cl)cc1Cl)[C@@H]1CCC(=O)N1C(c1ccccc1)c1ccccc1`, for which the inhibition turned out to be 0%.

For `CN1C(=O)CC[C@H]1C(=O)NCc1cc(C(F)(F)F)ccc1Cl`, the inhibition was 0%. With `COc1ccc(CNC(=O)[C@@H]2CCC(=O)N2Cc2ccc(Cl)cc2Cl)c(OC)c1`, the inhibition was determined as 0%.

With `O=C(NCc1ccccc1Cl)[C@@H]1CCC(=O)N1Cc1ccccc1Cl`, the inhibition came out at 0%.

As to `CN(C)/C=C1\C[C@H]2C(=O)N(/C(=C/N(C)C)c3ccncc3)C(N(C)C)N2C1=O` (stereo partly drawn), the inhibition was found to be 0%. Then `COc1cc(CNC(=O)[C@@H]2CCC(=O)N2)cc(OC)c1OC`, with “inactive”. With `O=C1N[C@H](C(=O)NCc2ccc(Cl)cc2Cl)C/C1=N\O` (stereo in doubt), the inhibition was found to be 52%.

As for `O=C(NCCc1ccccc1)[C@@H]1CCC(=O)N1Cc1ccc(Cl)cc1Cl`, the inhibition amounted to 0%. In the case of `N#Cc1ccc(N2C(=O)CC[C@H]2C(=O)NCc2ccc(Cl)cc2Cl)cc1`, the inhibition is 0%. In the case of `CN(Cc1ccccc1)C(=O)[C@@H]1CCC(=O)N1Cc1ccc(Cl)cc1Cl`, the inhibition is 0%. Take `CCCCCCN1C(=O)[C@@H]2CCC(=O)N2C1N(C)C` (stereo partly drawn): the inhibition was determined as 0%. On to `O=C(NCc1ccc(Cl)cc1Cl)[C@@H]1CCC(=O)N1Cc1ccccc1`, for which the inhibition stood at 100%. `O=C(NCCc1ccc(Cl)cc1Cl)[C@@H]1CCC(=O)N1c1ccccc1`: the inhibition was found to be 0%. As for `CN(C)C(=O)[C@@H]1CCC(=O)N1`, the inhibition entry was “inactive”. For `O=C(NCc1ccccc1Cl)[C@@H]1CCC(=O)N1c1ccccc1`, the inhibition came to 0%. As to `O=C(NCc1ccc(Cl)cc1Cl)[C@@H]1CCC(=O)N1C(c1ccc(Cl)cc1)c1ccc(Cl)cc1`, the inhibition was determined as 0%. As for `O=C(NCc1ccccc1Cl)[C@@H]1CCC(=O)N1Cc1ccc(Cl)cc1`, the inhibition is 0%. Regarding `COC(=O)[C@@H]1C/C(=C\NCc2ccc(Cl)cc2Cl)C(=O)N1C(=O)OC`, the inhibition stood at 99%. As to `C[n+]1ccccc1C(=O)NCc1ccc(Cl)cc1Cl.[I-]`, the inhibition was determined as 0%. Regarding `O=C(Nc1ccc(Cl)cc1Cl)[C@@H]1CCC(=O)N1Cc1ccccc1Cl`, the inhibition stood at 0%.

Turning to `COc1ccc(N2C(=O)[C@@H]3C/C(=C\N(C)C)C(=O)N3C2N(C)C)cc1` (stereo partly drawn), the inhibition was found to be 0%. As to `O=C(NCc1ccc(Cl)cc1Cl)[C@@H]1CCC(=O)N1c1ccc(Cl)cc1Cl`, the inhibition was found to be 0%.

As for `O=C(NCc1ccccc1Cl)[C@@H]1CCC(=O)N1Cc1ccccc1`, the inhibition was determined as 0%. Regarding `COc1ccc(CN2C(=O)[C@@H]3C/C(=C\N(C)C)C(=O)N3C2N(C)C)c(OC)c1` (stereo partly drawn), the inhibition worked out at 0%.

Turning to `CCCCCCN1C(=O)[C@@H]2C/C(=C\N(C)C)C(=O)N2C1N(C)C` (stereo partly drawn), the inhibition is 0%. Then `O=C(NCc1ccc(Cl)cc1Cl)[C@@H]1CCC(=O)N1c1ccc(Cl)cc1`, with 0%; and `O=C(NCc1ccc(Cl)cc1Cl)[C@@H]1CCC(=O)N1Cc1ccc(Cl)cc1`, with 0%.

With `O=C1N[C@H](C(=O)NCc2ccc(Cl)cc2Cl)C/C1=C\N1CCOCC1`, the inhibition was determined as 56%. Consider `COc1ccc(N2C(=O)CC[C@H]2C(=O)NCc2ccc(Cl)cc2Cl)cc1`, for which the inhibition worked out at 0%. Consider `CN1CCN(/C=C2\C[C@@H](C(=O)NCc3ccc(Cl)cc3Cl)N(c3cccs3)C2=O)CC1`, for which the inhibition amounted to 49%. Take `COc1ccc(NC(=O)[C@@H]2C/C(=C\N(C)C)C(=O)N2)cc1`: the inhibition worked out at 0%. In the case of `O=C(NCC1CCCCC1)[C@@H]1CCC(=O)N1c1ccccc1`, the inhibition was 0%.

On to `CN(C)/C=C1\C[C@H]2C(=O)N(Cc3ccc(Cl)cc3Cl)C(N(C)C)N2C1=O` (stereo partly drawn), for which the inhibition is 24%. Then `O=C(NCc1ccccc1)[C@@H]1CCC(=O)N1Cc1ccc(Cl)cc1Cl`, with 0%; and `COc1ccc(NC(=O)[C@@H]2CCC(=O)N2)cc1OC`, with “inactive”.
